Assay results published in ChEMBL document CHEMBL1156920, “Structural analogues of schweinfurthin F: probing the steric, electronic, and hydrophobic properties of the D-ring substructure” (Bioorg Med Chem, 2010).

Key:
OVCAR-3 = test: Growth inhibition of human OVCAR-3 cells; assay type: functional
BT-549 = test: Growth inhibition of human BT549 cells; assay type: functional
PC-3 = test: Growth inhibition of human PC3 cells; assay type: functional
CCRF-CEM = test: Growth inhibition of human CCRF-CEM cells; assay type: functional
NCI-H522 = test: Growth inhibition of human NCI-H522 cells; assay type: functional
HL-60(TB) = test: Growth inhibition of human HL-60(TB) cells; assay type: functional
786-0 = test: Growth inhibition of human 786-0 cells; assay type: functional
SF-295 [1] = test: Growth inhibition of human SF295 cells; assay type: functional
[2] = Cytotoxicity against human NCI60 cells; assay type: functional
SN12C = test: Growth inhibition of human SN12C cells; assay type: functional
HCC 2998 = test: Growth inhibition of human HCC2998 cells; assay type: functional
IGROV-1 = test: Growth inhibition of human IGROV1 cells; assay type: functional
UACC-257 = test: Growth inhibition of human UACC257 cells; assay type: functional
SR = test: Growth inhibition of human SR cells; assay type: functional
CAKI-1 = test: Growth inhibition of human Caki1 cells; assay type: functional
SF-268 = test: Growth inhibition of human SF268 cells; assay type: functional
MDA-MB-435 = test: Growth inhibition of human MDA-MB-435 cells; assay type: functional
NCI-H322M = test: Growth inhibition of human NCI-H322M cells; assay type: functional
HT-29 = test: Growth inhibition of human HT-29 cells; assay type: functional
TK-10 = test: Growth inhibition of human TK10 cells; assay type: functional
U-251 = test: Growth inhibition of human U251 cells; assay type: functional
HOP-92 = test: Growth inhibition of human HOP92 cells; assay type: functional
HCT-116 = test: Growth inhibition of human HCT116 cells; assay type: functional
SNB-19 = test: Growth inhibition of human SNB19 cells; assay type: functional
A549 = test: Cytotoxicity against human A549 cells after 44 hrs by MTT assay; assay type: functional, cell-based; conditions: A549, 44 h
How it was run: (§1)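 SF-295 cells cultured in RPMI 1640 and A549 cells in F-12, each with 10% FBS, penicillin–streptomycin, amphotericin B and L-glutamine, at 37 °C in 5% CO2. Cells were grown to 60% confluency, then treated for 44 h. Medium was replaced with medium containing 0.06 mg/mL MTT (phenol red-free RPMI for SF-295) for 4 h. Acid/Triton/isopropanol stop solution was added, plates incubated overnight at 37 °C, OD read at 540 and 650 nm, and EC50 calculated.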

SK-MEL-2 = test: Growth inhibition of human SK-MEL-2 cells; assay type: functional
UO-31 = test: Growth inhibition of human UO31 cells; assay type: functional
UACC-62 = test: Growth inhibition of human UACC62 cells; assay type: functional
A498 = test: Growth inhibition of human A498 cells; assay type: functional
NCI-H460 = test: Growth inhibition of human NCI-H460 cells; assay type: functional
NCI-H23 = test: Growth inhibition of human NCI-H23 cells; assay type: functional
EKVX = test: Growth inhibition of human EKVX cells; assay type: functional
HOP-62 = test: Growth inhibition of human HOP62 cells; assay type: functional
KM12 = test: Growth inhibition of human KM12 cells; assay type: functional
RXF 393 = test: Growth inhibition of human RXF393 cells; assay type: functional
M14 = test: Growth inhibition of human M14 cells; assay type: functional
LOX IMVI = test: Growth inhibition of human LOXIMVI cells; assay type: functional
SF-295 [3] = test: Cytotoxicity against human SF295 cells after 44 hrs by MTT assay; assay type: functional, cell-based; conditions: SF-295, 44 h; how it was run: as §1
NCI/ADR-RES = test: Growth inhibition of human NCI/ADR-RES cells; assay type: functional
COLO 205 = test: Growth inhibition of human COLO205 cells; assay type: functional
T47D = test: Growth inhibition of human T47D cells; assay type: functional
[4] = Growth inhibition of human […] cells; assay type: functional
[5] = read-out: pLC50 (the source's name) (converted)

COc1cc(CCc2cc(O)c(C/C=C(\C)CC/C=C(\C)CO)c(O)c2)cc2c1O[C@]1(C)CC[C@@H](O)C(C)(C)[C@H]1C2
GI50 (OVCAR-3): 11.5 µM
LC50 (50% lethal concentration) (OVCAR-3): > 100 µM
TGI (OVCAR-3; read-out: pTGI (converted)): 33.1 µM
GI50 (BT-549): 3.16 µM
CC50 (BT-549; [5]): 75.9 µM
TGI (BT-549; read-out: pTGI (converted)): 21.9 µM
GI50 (PC-3): 5.5 µM
CC50 (PC-3; [5]): > 100 µM
TGI (PC-3; read-out: pTGI (converted)): 77.6 µM
GI50 (CCRF-CEM): 4.07 µM
CC50 (CCRF-CEM; [5]): > 100 µM
TGI (CCRF-CEM; read-out: pTGI (converted)): 45.7 µM
GI50 (NCI-H522): 5.25 µM
LC50 (50% lethal concentration) (NCI-H522): > 100 µM
TGI (NCI-H522; read-out: pTGI (converted)): 29.5 µM
GI50 (HL-60(TB)): 3.02 µM
CC50 (HL-60(TB); [5]): 95.5 µM
TGI (HL-60(TB); read-out: pTGI (converted)): 12.6 µM
GI50 (786-0): 2.4 µM
LC50 (786-0): > 100 µM
TGI (786-0; read-out: pTGI (converted)): > 100 µM
GI50 (SF-295 [1]): 2.51 µM
LC50 (SF-295 [1]): 45.7 µM
TGI (SF-295 [1]; read-out: pTGI (converted)): 10 µM
GI50 [2]: 4.9 µM
GI50 (SN12C): 7.59 µM
LC50 (SN12C): > 100 µM
TGI (SN12C; read-out: pTGI (converted)): 52.5 µM
GI50 (HCC 2998): 6.17 µM
TGI (HCC 2998; read-out: pTGI (converted)): 25.1 µM
GI50 (IGROV-1): 4.9 µM
LC50 (IGROV-1): > 100 µM
TGI (IGROV-1; read-out: pTGI (converted)): 26.3 µM
GI50 (UACC-257): 6.61 µM
LC50 (UACC-257): > 100 µM
TGI (UACC-257; read-out: pTGI (converted)): 28.2 µM
GI50 (SR): 2.09 µM
LC50 (SR): 66.1 µM
TGI (SR; read-out: pTGI (converted)): 7.59 µM
GI50 (CAKI-1): 4.37 µM
LC50 (CAKI-1): > 100 µM
TGI (CAKI-1; read-out: pTGI (converted)): 21.9 µM
GI50 (SF-268): 6.03 µM
LC50 (SF-268): 87.1 µM
TGI (SF-268; read-out: pTGI (converted)): 25.7 µM
GI50 (MDA-MB-435): 6.31 µM
LC50 (MDA-MB-435): > 100 µM
TGI (MDA-MB-435; read-out: pTGI (converted)): 32.4 µM
GI50 (NCI-H322M): 5.5 µM
CC50 (NCI-H322M; [5]): > 100 µM
TGI (NCI-H322M; read-out: pTGI (converted)): 42.7 µM
GI50 (HT-29): 7.94 µM
LC50 (50% lethal concentration) (HT-29): 87.1 µM
TGI (HT-29; read-out: pTGI (converted)): 26.3 µM
GI50 (TK-10): 13.2 µM
LC50 (TK-10): > 100 µM
TGI (TK-10; read-out: pTGI (converted)): 67.6 µM
GI50 (U-251): 3.02 µM
LC50 (U-251): 58.9 µM
TGI (U-251; read-out: pTGI (converted)): 18.6 µM
GI50 (HOP-92): 7.41 µM
LC50 (HOP-92): > 100 µM
TGI (HOP-92; read-out: pTGI (converted)): 47.9 µM
GI50 (HCT-116): 3.47 µM
CC50 (HCT-116; [5]): 40.7 µM
TGI (HCT-116; read-out: pTGI (converted)): 13.2 µM
GI50 (SNB-19): 4.17 µM
LC50 (SNB-19): 49 µM
TGI (SNB-19; read-out: pTGI (converted)): 18.2 µM
EC50 (A549): > 10 µM
GI50 (SK-MEL-2): 3.89 µM
LC50 (SK-MEL-2): 75.9 µM
TGI (SK-MEL-2; read-out: pTGI (converted)): 17.4 µM
GI50 (UO-31): 3.47 µM
CC50 (UO-31; [5]): > 100 µM
TGI (UO-31; read-out: pTGI (converted)): 20 µM
GI50 (UACC-62): 4.79 µM
CC50 (UACC-62; [5]): 81.3 µM
TGI (UACC-62; read-out: pTGI (converted)): 20.9 µM
GI50 (A498): 7.59 µM
LC50 (A498): > 100 µM
TGI (A498; read-out: pTGI (converted)): 61.7 µM
GI50 (NCI-H460): 3.31 µM
LC50 (NCI-H460): 38.9 µM
TGI (NCI-H460; read-out: pTGI (converted)): 10.7 µM
GI50 (NCI-H23): 6.92 µM
LC50 (NCI-H23): 85.1 µM
TGI (NCI-H23; read-out: pTGI (converted)): 25.7 µM
GI50 (EKVX): 5.75 µM
LC50 (EKVX): > 100 µM
TGI (EKVX; read-out: pTGI (converted)): 33.1 µM
GI50 (HOP-62): 10 µM
LC50 (HOP-62): 53.7 µM
TGI (HOP-62; read-out: pTGI (converted)): 22.9 µM
GI50 (KM12): 4.17 µM
LC50 (KM12): 91.2 µM
TGI (KM12; read-out: pTGI (converted)): 18.6 µM
GI50 (RXF 393): 0.363 µM
CC50 (RXF 393; [5]): > 100 µM
TGI (RXF 393; read-out: pTGI (converted)): 1.38 µM
GI50 (M14): 6.03 µM
CC50 (M14; [5]): 83.2 µM
TGI (M14; read-out: pTGI (converted)): 23.4 µM
GI50 (LOX IMVI): 4.47 µM
LC50 (LOX IMVI): 46.8 µM
TGI (LOX IMVI; read-out: pTGI (converted)): 16.6 µM
EC50 (SF-295 [3]): > 10 µM
GI50 (NCI/ADR-RES): 17.4 µM
CC50 (NCI/ADR-RES; [5]): > 100 µM
TGI (NCI/ADR-RES; read-out: pTGI (converted)): 61.7 µM
GI50 (COLO 205): 10.7 µM
LC50 (COLO 205): 67.6 µM
TGI (COLO 205; read-out: pTGI (converted)): 26.9 µM
GI50 (T47D): 5.89 µM
CC50 (T47D; [5]): > 100 µM
TGI (T47D; read-out: pTGI (converted)): 35.5 µM
GI50 [4]: 1.45 µM
LC50 [4]: > 100 µM
TGI ([4]; read-out: pTGI (converted)): 7.24 µM
